Measured values: ChEMBL document CHEMBL1136857, “1-Malonyl-1,4-dihydropyridine as a novel carrier for specific delivery of drugs to the brain” (Bioorg Med Chem, 2009)

Key:
Mus musculus [1] = assay: Antidepressant activity against Swiss-Webster mouse assessed as reduction in duration of immobility at 10 mg/kg, ip after 1 hr by tail suspension behavioral despair test relative to control; format: functional; set-up: scale not given: the % may be the effect or the level left; details: route intraperitoneal
In short: (§1)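 Mice dosed ip at 10 mg/kg in 0.5% w/v CMC in water (0.5 mL per 100 g body weight); controls got CMC alone; imipramine 10 mg/kg as reference. One hour later mice were hung by the tail from a shelf edge 80 cm above the floor, taped about 1 cm from the tail tip. Immobility (passive, completely motionless hanging) timed over 6 min; mean ± S.E.M., % deviation from control.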

Mus musculus [2] = assay: Antidepressant activity against Swiss-Webster mouse at 10 mg/kg, ip after 1 hr by tail suspension behavioral despair test relative to imipramine; format: functional; details: route intraperitoneal; in short: as §1
[3] = Chemical stability in 30% hydrogen peroxide assessed as rate of oxidation by UV spectroscopy; format: physicochemical
[4] = Chemical stability in ferricyanide solution assessed as rate of oxidation by UV spectroscopy; format: physicochemical
[5] = Stability in Swiss-Webster mouse brain homogenate assessed as rate of oxidation by HPLC; format: ADME, tissue-based
In short: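 Brains from ten adult male Swiss-Webster mice were washed in ice-cold saline and homogenized in ice-cold isotonic phosphate buffer (0.2 mol, pH 7.4) to give 20% homogenate, then prewarmed 5 min at 37 °C. Methanolic dihydro compound added; held at 37 °C. Samples taken at 1–64 min into ice-cold methanol, frozen at −80 °C, then analysed by HPLC. Pseudo-first-order K and t1/2 from ln peak area vs time; n = 4.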

[6] = Stability in mouse plasma assessed as rate of oxidation by HPLC; format: ADME, cell-free
In short: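 Heparinized mouse blood spun 4000 rpm for 20 min; plasma diluted to 80% with phosphate buffer (0.11 mol, pH 7.4) and prewarmed at 37 °C. Methanolic dihydro compound added; kept at 37 °C. Aliquots at 1, 2, 4, 8, 16, 32 and 64 min quenched in ice-cold methanol, frozen at −80 °C, centrifuged, filtered and run on HPLC. K_disapp and t1/2 from linear regression of ln peak area vs time; n = 4.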

[7] = Stability in phosphate buffer at pH 5.8 after 4 days by HPLC; format: physicochemical
In short: (§2)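 Dihydropyridine carrier at 2 × 10^-1 mmol in 0.2 M phosphate buffer (pH 7.4 or 5.8) at room temperature (32 °C), followed for 4 days by HPLC for the parent and its oxidation or degradation products. Pseudo-first-order disappearance constant from linear regression of ln peak area against time; t1/2 calculated; n = 4.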

[8] = Stability in phosphate buffer at pH 7.4 after 4 days by HPLC; format: physicochemical; in short: as §2
Brain = assay: Drug level in Sprague-Dawley rat brain at 20 mg/kg, iv; format: ADME, organism-based; set-up: dose 20 mg/kg, route intravenous; details: in vivo
In short: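 Male Sprague-Dawley rats received a freshly prepared DMF solution (25 mg/mL) via the external jugular vein at 20 mg/kg. Animals sacrificed at 10, 20 and 45 min. Whole brain homogenized in water plus 5% DMF in acetonitrile, then centrifuged; blood precipitated in acetonitrile. Supernatants filtered and the quaternary acid quantified by HPLC against recovery spikes of quaternary salt into blank rat brain and blood.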

SMILES | Activity (Mus musculus [1]) [%] | Activity (Mus musculus [2]) [%] | half-life [3] [min] | half-life [4] [min] | half-life [5] [min] | half-life [6] [min] | half-life [7] [min] | half-life [8] [min] | Drug uptake (Brain) [µg/g]
CCOC(=O)C(C(=O)O)[n+]1cccc(C(=O)N/N=C/c2ccccc2O)c1.[Br-] (stereo not given) | 39.15 | 90.2 |  |  |  |  |  |  | 
CCOC(=O)C(C(=O)O)N1C=CC(C(=O)N/N=C/c2ccccc2O)C=C1 (stereo not given) | 36.7 | 92.8 | 4.08 | 2.48 |  |  |  |  | 
CCOC(=O)C(C(=O)O)N1C=CCC(C(=O)N/N=C/c2ccc(OC)cc2)=C1 (stereo not given) |  |  | 3.35 | 2.1 | 10.1 | 21.8 | 196 | 260 | 
CCOC(=O)C(C(=O)O)[n+]1ccc(C(=O)N/N=C/c2ccccc2Cl)cc1.[Br-] (stereo not given) | 31.42 | 79.6 |  |  |  |  |  |  | 
CN(C)c1ccc(/C=N/NC(=O)c2cc[n+](C(C(=O)O)C(=O)O)cc2)cc1.[Br-] | 50.75 |  |  |  |  |  |  |  | 
CCOC(=O)C(C(=O)O)[n+]1ccc(C(=O)N/N=C/c2ccccc2O)cc1.[Br-] (stereo not given) | 30.34 | 78.8 |  |  |  |  |  |  | 
CCOC(=O)C(C(=O)O)N1C=CC(C(=O)N/N=C/c2ccccc2Cl)C=C1 (stereo not given) | 40.9 | 86.7 | 5.3 | 3.01 | 10.7 | 23.3 | 252 | 402 | 23.23
CN(C)c1ccc(/C=N/NC(=O)C2C=CN(C(C(=O)O)C(=O)O)C=C2)cc1 | 54.95 |  | 3.15 | 1.14 | 9.58 | 18.9 | 169 | 248 | 29.17
CN1C=CC(C(=O)N/N=C/c2ccccc2Cl)C=C1 |  |  | 6.3 | 3.3 |  |  |  |  | 
CCOC(=O)C(C(=O)O)N1C=CCC(C(=O)N/N=C/c2ccccc2O)=C1 (stereo not given) | 64.55 |  | 3.85 | 2.17 |  |  |  |  | 
CN(C)CCCN1c2ccccc2CCc2ccccc21 [IMIPRAMINE] | 45.14 |  |  |  |  |  |  |  | 
